Measurements published in ChEMBL document CHEMBL1136311, “Growth inhibition activity of thioacetal artemisinin derivatives against human umbilical vein endothelial cells” (Bioorg Med Chem Lett, 2003).

System: HUVEC
Assay: Inhibitory activity against human umbilical vein endothelial cells (HUVEC) was assayed using MTT colorimetric proliferation assay
Assay type: functional, cell-based
Summary of the method: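 HUVEC grown in EGM-2 medium with growth factor, seeded at 10,000 cells/well and left 4 h to adhere. Test compounds diluted in the medium were added. Incubation in a 5% CO₂ humidified atmosphere, then viability read by MTT colorimetric proliferation assay. Growth inhibition reported as IC50.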

Row | SMILES | IC50
1 | CC(=O)S[C@H]1O[C@@H]2O[C@]3(C)CC[C@H]4[C@H](C)CC[C@@H]([C@H]1C)[C@@]24OO3 | 4.56 µM
2 | C[C@H]1[C@H](S)O[C@@H]2OC3(C)CC[C@H]4[C@H](C)CC[C@@H]1[C@@]24OO3 (single isomer, unassigned) | 1.29 µM
3 | C[C@H]1[C@@H]2CC[C@@H](C)[C@@H]3CCC4(C)OO[C@@]23[C@H](O[C@@H]1S(=O)(=O)c1ccccc1)O4 (single isomer, unassigned) | 1.74 µM
4 | C[C@@H]1[C@@H]2CC[C@@H](C)[C@@H]3CCC4(C)O[C@@H](O[C@@H]1S(=O)(=O)c1ccccc1)[C@]23O4 (single isomer, unassigned) | > 50 µM
5 | C[C@H]1[C@@H](Sc2ccccc2)O[C@@H]2OC3(C)CC[C@H]4[C@H](C)CC[C@@H]1[C@@]24O3 (single isomer, unassigned) | > 50 µM
6 | C[C@H]1[C@H](Oc2ccccc2)O[C@@H]2OC3(C)CC[C@H]4[C@H](C)CC[C@@H]1[C@@]24OO3 (single isomer, unassigned) | 31 µM
7 | C[C@H]1[C@@H](Oc2ccccc2)O[C@@H]2OC3(C)CC[C@H]4[C@H](C)CC[C@@H]1[C@@]24OO3 (single isomer, unassigned) | 33.8 µM
8 | C[C@H]1[C@H](S(=O)(=O)c2ccccc2)O[C@@H]2OC3(C)CC[C@H]4[C@H](C)CC[C@@H]1[C@@]24OO3 (single isomer, unassigned) | 12.8 µM
9 | C[C@H]1[C@H](Sc2ccccc2)O[C@@H]2OC3(C)CC[C@H]4[C@H](C)CC[C@@H]1[C@@]24OO3 (single isomer, unassigned) | 0.93 µM
10 | C[C@@H]1[C@@H]2CC[C@@H](C)[C@@H]3CCC4(C)OO[C@@]23[C@H](O[C@@H]1S(=O)(=O)c1ccccc1)O4 (single isomer, unassigned) | 18.2 µM
11 | C[C@H]1[C@@H](Sc2ccccc2)O[C@@H]2OC3(C)CC[C@H]4[C@H](C)CC[C@@H]1[C@@]24OO3 (single isomer, unassigned) | 5.24 µM
12 | C[C@@H]1CC[C@H]2[C@@H](C)C(=O)O[C@@H]3O[C@@]4(C)CC[C@@H]1[C@]32OO4 [ARTEMISININ] | > 50 µM
13 | CCO[C@H]1O[C@@H]2O[C@@]3(C)CC[C@H]4[C@H](C)CC[C@@H]([C@H]1C)[C@@]24OO3 [ARTEMOTIL] | > 50 µM
14 | C[C@H]1[C@@H](O)O[C@@H]2O[C@@]3(C)CC[C@H]4[C@H](C)CC[C@@H]1[C@@]24OO3 [ARTENIMOL] | 8.91 µM
15 | C[C@@H]1CC[C@H]2[C@@H](C)C(=O)O[C@@H]3O[C@@]4(C)CC[C@@H]1[C@]32O4 [DEOXYARTEMISININ] | > 50 µM
